Test system: not listed separately
Experiment: Selectivity index, ratio of CC50 for human […] cells to EC50 for HIV1 3B infected in human C8166 cells
Assay type: toxicity, cell-based
Conditions: read-out: Ratio CC50/IC50
Method in brief: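 SI was calculated as CC50/EC50. CC50 came from the 72 h MTT assay on uninfected C8166 cells. EC50 came from the 3-day syncytium-count assay in C8166 cells infected with HIV-1 IIIB at MOI 0.02. Both values are means of three experiments.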

SMILES	selectivity ratio
CC(C)c1c(CC2CCCCC2)nc(SCC(=O)c2ccccc2O)[nH]c1=O	117000
COc1ccc(C(=O)CSc2nc(CC3CCCCC3)c(C(C)C)c(=O)[nH]2)cc1	1.39e+06
CC(C)c1c(CC2CCCCC2)nc(SCC(=O)c2ccccc2)[nH]c1=O	3.62e+06
CC(C)CSc1nc(CC2CCCCC2)c(C(C)C)c(=O)[nH]1	1710
CC(C)c1c(CC2CCCCC2)nc(SCc2ccccc2)[nH]c1=O	2.54e+06
CCc1c(CC2CCCCC2)nc(SCC(=O)c2ccc(OC)cc2)[nH]c1=O	516000
CCc1c(CC2CCCCC2)nc(SCC(=O)c2ccccc2)[nH]c1=O	6.32e+06
CCc1c(CC2CCCCC2)nc(SCc2ccccc2)[nH]c1=O	776
CCc1c(CC2CCCCC2)nc(SCC(C)C)[nH]c1=O	691
COc1ccc(C(=O)CSc2nc(CC3CCCCC3)c(C)c(=O)[nH]2)cc1	396
Cc1c(CC2CCCCC2)nc(SCC(=O)c2ccccc2)[nH]c1=O	2150
Cc1c(CC2CCCCC2)nc(SCc2ccccc2)[nH]c1=O	48
Cc1c(CC2CCCCC2)nc(SCC(C)C)[nH]c1=O	34
CCc1c(Cc2ccccc2)nc(SCC(=O)c2ccccc2)[nH]c1=O	> 6850
CCc1c(Cc2ccccc2)nc(SCC(=O)c2ccc(OC)cc2)[nH]c1=O	> 10500
CC(C)c1c(Cc2ccccc2)nc(SCC(=O)c2ccccc2)[nH]c1=O	> 37700
COc1ccc(C(=O)CSc2nc(Cc3ccccc3)c(C(C)C)c(=O)[nH]2)cc1	> 3390
Cc1ccnc2c1NC(=O)c1cccnc1N2C1CC1 [NEVIRAPINE]	> 15200
Cc1cn([C@H]2C[C@H](N=[N+]=[N-])[C@@H](CO)O2)c(=O)[nH]c1=O [ZIDOVUDINE]	444000

Test system: Human immunodeficiency virus 1
Experiment: Antiviral activity against HIV1 3B infected in human PBMC assessed as protection against virus-induced cytopathogenicity after 3 days
Assay type: functional, organism-based
Conditions: Human immunodeficiency virus 1, 3B, 72 h

EC50 [nM]	SMILES
31	CC(C)c1c(CC2CCCCC2)nc(SCC(=O)c2ccccc2)[nH]c1=O

Test system: Human immunodeficiency virus 1
Experiment: Antiviral activity against HIV1 3B infected in human A17 cells assessed as protection against virus-induced cytopathogenicity after 3 days
Assay type: functional, organism-based
Conditions: Human immunodeficiency virus 1, 3B, A17, 72 h

EC50 [nM]	SMILES
46	CC(C)c1c(CC2CCCCC2)nc(SCC(=O)c2ccccc2)[nH]c1=O

Source: ChEMBL document CHEMBL1641481, “Synthesis and biological evaluation of novel dihydro-aryl/alkylsulfanyl-cyclohexylmethyl-oxopyrimidines (S-DACOs) as high active anti-HIV agents” (Bioorg Med Chem Lett, 2011)
